In ChEMBL document CHEMBL1131521, “Structure-activity relationships for 1-phenylbenzimidazoles as selective ATP site inhibitors of the platelet-derived growth factor receptor” (J Med Chem, 1998):

Key:
[1] = molecular target: Platelet-derived growth factor receptor beta (Mus musculus, UniProt P05622); test: Inhibition of phosphorylation of a random glutamate/tyrosine copolymer in lysates of transfected Sf9 insect cells overexpressing mouse platelet-derived growth factor receptor beta
Procedure, shortened: (§1)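 Kinase source was lysate of transfected Sf9 insect cells overexpressing the receptor. Substrate was a random glutamate/tyrosine (4:1) copolymer, and the read-out was its phosphorylation. IC50 was the drug concentration (µM) giving inhibition.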

[2] = molecular target: Fibroblast growth factor receptor 1 (Homo sapiens, UniProt P11362); test: Inhibition of phosphorylation of a random glutamate/tyrosine copolymer in lysates of transfected Sf9 insect cells overexpressing human fibroblast growth factor receptor 1; procedure, shortened: as §1
Sequence of Fibroblast growth factor receptor 1 (P11362 whole entry): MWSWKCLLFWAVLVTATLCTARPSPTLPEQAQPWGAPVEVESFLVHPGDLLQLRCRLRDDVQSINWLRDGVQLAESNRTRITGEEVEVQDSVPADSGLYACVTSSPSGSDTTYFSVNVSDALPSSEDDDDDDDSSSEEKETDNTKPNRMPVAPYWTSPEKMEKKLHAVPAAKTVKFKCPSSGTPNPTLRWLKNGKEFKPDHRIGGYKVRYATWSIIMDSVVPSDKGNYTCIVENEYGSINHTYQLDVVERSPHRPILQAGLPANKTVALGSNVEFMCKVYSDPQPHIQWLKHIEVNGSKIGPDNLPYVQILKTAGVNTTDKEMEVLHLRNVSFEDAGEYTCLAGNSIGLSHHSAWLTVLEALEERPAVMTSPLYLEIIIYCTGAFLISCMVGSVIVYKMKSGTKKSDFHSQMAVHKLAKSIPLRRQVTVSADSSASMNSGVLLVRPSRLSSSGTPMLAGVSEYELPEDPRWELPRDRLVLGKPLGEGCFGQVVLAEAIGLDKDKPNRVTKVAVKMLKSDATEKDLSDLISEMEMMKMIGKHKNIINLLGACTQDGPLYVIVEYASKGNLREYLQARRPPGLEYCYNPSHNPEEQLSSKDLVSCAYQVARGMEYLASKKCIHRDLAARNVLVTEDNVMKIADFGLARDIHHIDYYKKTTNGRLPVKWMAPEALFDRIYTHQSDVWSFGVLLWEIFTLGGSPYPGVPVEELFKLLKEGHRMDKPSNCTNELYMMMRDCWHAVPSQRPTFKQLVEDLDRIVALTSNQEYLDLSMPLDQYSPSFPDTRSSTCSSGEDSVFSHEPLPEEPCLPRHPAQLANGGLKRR

[3] = molecular target: Platelet-derived growth factor receptor (PDGFr) (Rattus norvegicus, UniProt P20786+Q05030); test: Inhibition of PDGF-stimulated Platelet-derived growth factor receptor autophosphorylation in rat aorta vascular smooth muscle cells.; format: functional
Procedure, shortened: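 Rat aortic vascular smooth muscle cells, serum-starved, were exposed to compound for 2 h before stimulation with PDGF-BB at 25 ng/mL. Cell lysates or immunoprecipitates were analysed by Western blot with anti-phosphotyrosine antibody.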

Sequence of Platelet-derived growth factor receptor beta (P05622 whole entry): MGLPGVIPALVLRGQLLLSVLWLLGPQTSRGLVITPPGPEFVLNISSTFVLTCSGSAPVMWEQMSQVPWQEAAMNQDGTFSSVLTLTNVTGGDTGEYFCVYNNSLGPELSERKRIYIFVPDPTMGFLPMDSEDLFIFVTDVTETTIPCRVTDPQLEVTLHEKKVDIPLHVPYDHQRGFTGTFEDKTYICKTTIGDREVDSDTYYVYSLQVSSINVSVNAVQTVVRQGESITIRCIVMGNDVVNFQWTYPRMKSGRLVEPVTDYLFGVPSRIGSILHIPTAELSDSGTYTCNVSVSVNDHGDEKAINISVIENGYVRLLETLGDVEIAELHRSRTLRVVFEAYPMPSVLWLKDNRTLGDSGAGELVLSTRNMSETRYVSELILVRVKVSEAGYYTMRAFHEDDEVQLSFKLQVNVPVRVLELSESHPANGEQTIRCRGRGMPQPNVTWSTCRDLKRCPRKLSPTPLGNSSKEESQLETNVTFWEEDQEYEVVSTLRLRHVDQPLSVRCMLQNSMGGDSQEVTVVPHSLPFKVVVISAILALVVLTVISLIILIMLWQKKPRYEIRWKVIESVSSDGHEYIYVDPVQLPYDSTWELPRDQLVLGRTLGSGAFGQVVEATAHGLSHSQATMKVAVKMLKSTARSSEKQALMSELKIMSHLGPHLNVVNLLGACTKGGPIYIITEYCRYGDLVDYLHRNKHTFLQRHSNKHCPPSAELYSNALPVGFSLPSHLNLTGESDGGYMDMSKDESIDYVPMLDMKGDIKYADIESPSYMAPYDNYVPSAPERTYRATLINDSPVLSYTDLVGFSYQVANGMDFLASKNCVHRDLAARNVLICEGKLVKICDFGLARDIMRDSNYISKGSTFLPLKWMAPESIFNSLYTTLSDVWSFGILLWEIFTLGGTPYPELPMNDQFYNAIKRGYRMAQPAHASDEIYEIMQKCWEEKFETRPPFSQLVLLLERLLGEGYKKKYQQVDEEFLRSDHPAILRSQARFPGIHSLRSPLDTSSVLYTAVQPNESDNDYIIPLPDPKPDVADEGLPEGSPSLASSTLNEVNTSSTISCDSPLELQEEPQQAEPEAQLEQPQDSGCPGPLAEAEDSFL

SMILES | IC50 [1] | IC50 [2] | IC50 [3]
Cc1cccc2c1ncn2-c1ccccc1 | > 50 µM | > 50 µM | –
c1ccc(-n2ccc3ccccc32)cc1 | > 50 µM | > 50 µM | –
O=C(O)c1cccc(-n2cnc3ccccc32)c1 | > 50 µM | > 50 µM | –
O=C(O)c1cccc2c1ncn2-c1ccccc1 | > 50 µM | > 50 µM | –
O=Cc1ccccc1-n1cnc2ccccc21 | > 50 µM | > 50 µM | –
Cc1nc2ccccc2n1-c1ccccc1 | > 50 µM | > 50 µM | –
O=[N+]([O-])c1cccc2ncn(-c3ccccc3)c12 | > 50 µM | 40 µM | –
Oc1nc2ccccc2n1-c1ccccc1 | > 50 µM | > 50 µM | –
O=C(O)c1ccccc1-n1cnc2ccccc21 | > 50 µM | > 50 µM | –
Nc1ccc2ncn(-c3ccccc3)c2c1 | 23 µM | > 50 µM | –
Oc1ccc2ncn(-c3ccccc3)c2c1 | – | > 50 µM | –
O=[N+]([O-])c1ccc2c(c1)ncn2-c1ccccc1 | 16 µM | > 50 µM | –
c1ccc(-n2nnc3ccccc32)cc1 | > 50 µM | > 50 µM | –
Nc1ccccc1-n1cnc2ccccc21 | > 50 µM | > 50 µM | –
COc1cccc2ncn(-c3ccccc3)c12 | 37 µM | 50 µM | –
c1cncc(-n2cnc3ccccc32)c1 | > 50 µM | > 50 µM | –
CC(=O)c1ccc(-n2cnc3ccccc32)cc1 | 24 µM | > 50 µM | –
NC(=O)c1ccccc1-n1cnc2ccccc21 | > 50 µM | > 50 µM | –
COC(=O)c1cccc2ncn(-c3ccccc3)c12 | > 50 µM | > 50 µM | –
c1ccc(-n2cnc3ccccc32)nc1 | > 50 µM | > 50 µM | –

SMILES | IC50 [1] | IC50 [2] | IC50 [3]
Nc1cccc(-n2cnc3ccccc32)c1 | – | > 50 µM | –
c1ccc(-n2cnc3ccccc32)cc1 | – | > 50 µM | 2.3 µM
NC(=O)c1ccc(-n2cnc3ccccc32)cc1 | 23 µM | > 50 µM | –
COc1ccccc1-n1cnc2ccccc21 | > 50 µM | > 50 µM | –
O=[N+]([O-])c1ccc(-n2cnc3ccccc32)cc1 | 30 µM | > 50 µM | –
Cc1cccc(-n2cnc3ccccc32)c1 | 28 µM | > 50 µM | –
COc1cccc(-n2cnc3ccccc32)c1 | 25 µM | 50 µM | –
Nc1ccc(-n2cnc3ccccc32)cc1 | – | > 50 µM | 2 µM
Cc1ccc(-n2cnc3ccccc32)cc1 | > 50 µM | > 50 µM | –
Cc1ccc2ncn(-c3ccccc3)c2c1 | 40 µM | > 50 µM | –
O=[N+]([O-])c1ccccc1-n1cnc2ccccc21 | > 50 µM | > 50 µM | –
Nc1nc2ccccc2n1-c1ccccc1 | > 50 µM | > 50 µM | –
N#Cc1ccc(-n2cnc3ccccc32)cc1 | 16 µM | > 50 µM | –
CCOC(=O)c1cccc(-n2cnc3ccccc32)c1 | > 50 µM | > 50 µM | –
O=[N+]([O-])c1ccc2ncn(-c3ccccc3)c2c1 | 50 µM | 39 µM | –
c1ccc2c(c1)ncn2-c1ccncc1 | 12 µM | > 50 µM | –
NC(=O)c1cccc(-n2cnc3ccccc32)c1 | > 50 µM | > 50 µM | –
N#Cc1ccccc1-n1cnc2ccccc21 | > 50 µM | > 50 µM | –
COC(=O)c1ccc(-n2cnc3ccccc32)cc1 | – | 50 µM | –
O=[N+]([O-])c1cccc(-n2cnc3ccccc32)c1 | 16 µM | 35 µM | –

More lines, now with the values ahead:

IC50 [1] | IC50 [2] | IC50 [3] | SMILES
50 µM | 50 µM | – | O=C(O)c1ccc2ncn(-c3ccccc3)c2c1
50 µM | > 50 µM | – | COc1cccc2c1ncn2-c1ccccc1
> 50 µM | > 50 µM | – | NC(=O)c1cccc2c1ncn2-c1ccccc1
0.86 µM | – | – | CC(=O)c1ccc2c(c1)ncn2-c1ccccc1
47 µM | 50 µM | – | Clc1cccc(-n2cnc3ccccc32)c1
> 50 µM | > 50 µM | – | O=[N+]([O-])c1cccc2c1ncn2-c1ccccc1
> 50 µM | > 50 µM | – | Clc1cccc2ncn(-c3ccccc3)c12
> 50 µM | > 50 µM | – | NC(=O)c1cccc2ncn(-c3ccccc3)c12
> 50 µM | > 50 µM | – | c1ccc(-n2ncc3ccccc32)cc1
– | 50 µM | – | O=Cc1cccc(-n2cnc3ccccc32)c1
– | 50 µM | – | Cc1ccc2c(c1)ncn2-c1ccccc1
0.83 µM | – | 0.15 µM | COC(=O)c1ccc2c(c1)ncn2-c1ccccc1
13 µM | > 50 µM | – | COc1ccc(-n2cnc3ccccc32)cc1
28 µM | > 50 µM | – | c1ccc(-n2cnc3cccnc32)cc1
> 50 µM | > 50 µM | – | Cc1ccccc1-n1cnc2ccccc21
– | > 50 µM | – | Clc1ccc2ncn(-c3ccccc3)c2c1
> 50 µM | > 50 µM | – | Clc1ccccc1-n1cnc2ccccc21
> 50 µM | > 50 µM | – | CC(=O)c1ccccc1-n1cnc2ccccc21
13 µM | > 50 µM | – | O=Cc1ccc(-n2cnc3ccccc32)cc1
> 50 µM | > 50 µM | – | Cc1cccc2ncn(-c3ccccc3)c12
> 50 µM | > 50 µM | – | c1ccc(-c2nc3ccccc3[nH]2)cc1
> 50 µM | > 50 µM | – | O=C(c1ccccc1)n1cnc2ccccc21

IC50 [1] | IC50 [2] | IC50 [3] | SMILES
50 µM | > 50 µM | – | Clc1ccc(-n2cnc3ccccc32)cc1
> 50 µM | > 50 µM | – | COC(=O)c1cccc2c1ncn2-c1ccccc1
19 µM | > 50 µM | – | CC(=O)c1cccc(-n2cnc3ccccc32)c1
> 50 µM | > 50 µM | – | O=C(O)c1ccc(-n2cnc3ccccc32)cc1
> 50 µM | > 50 µM | – | c1ccc(Cn2cnc3ccccc32)cc1
> 50 µM | > 50 µM | – | O=C(O)c1cccc2ncn(-c3ccccc3)c12
> 50 µM | > 50 µM | – | Clc1cccc2c1ncn2-c1ccccc1
> 50 µM | > 50 µM | – | N#Cc1cccc(-n2cnc3ccccc32)c1
– | > 50 µM | > 10 µM | COc1ccc2ncn(-c3ccccc3)c2c1
25 µM | > 50 µM | – | NC(=O)c1ccc2ncn(-c3ccccc3)c2c1
> 50 µM | 50 µM | – | Oc1cccc2ncn(-c3ccccc3)c12
> 50 µM | > 50 µM | – | Nc1cccc2ncn(-c3ccccc3)c12
> 50 µM | > 50 µM | – | Oc1ccccc1-n1cnc2ccccc21
– | > 50 µM | – | O=Cc1ccc2c(c1)ncn2-c1ccccc1
16 µM | – | – | NC(=O)c1ccc2c(c1)ncn2-c1ccccc1
> 50 µM | > 50 µM | – | c1ccc(C2=Nc3ccccc3NCC2)cc1
– | > 50 µM | – | COC(=O)c1ccc2ncn(-c3ccccc3)c2c1
> 50 µM | > 50 µM | – | Nc1cccc2c1ncn2-c1ccccc1
> 50 µM | > 50 µM | – | CCOC(=O)c1ccccc1-n1cnc2ccccc21
11 µM | > 50 µM | > 10 µM | Oc1cccc2c1ncn2-c1ccccc1
0.43 µM | – | 1.9 µM | COc1ccc2c(c1)ncn2-c1ccccc1
0.44 µM | – | 0.13 µM | Oc1ccc2c(c1)ncn2-c1ccccc1
